Only some compounds are listed: those with a hit (about 1.4% of all), similar ones and a draw of the others.
HCV NS3 hel inh – HCV NS3 helicase inhibition; NS3 helicase DNA unwinding, Cy5 molecular beacon fluorescence; inhibition, % at 10.9 µM; hit rate 0.56% among 290,000; AID 1800;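 active = inhibition above the mean of all tested compounds plus 3 SD, set per campaign, cut at about 35% in these data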;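 also: 0% = DMSO wells and 100% = thioflavine S control wells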
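test system = hepatitis C virus NS3 helicase domain fragment enzyme | reagent = annealed dual-labelled DNA beacon duplex, ATP-started | times = 1 h at 25 °C | detection = Cy5 fluorescence, 0 and 60 min reads | read-out basis = percent inhibition from t60/t0 fluorescence ratio | control set = DMSO and thioflavine S | replication = one well per compound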
SUMO HTRF inh – blocks human SUMOylation mediated by UBC9 | hit rate 0.36% among 290,000 | AID 2006 | inhibition, % at 35 µM | HTRF SUMOylation assay, SAE1/SAE2 + UBC9, in vitro; in the data active = inhibition above about 50%, passing the limit was not always enough
Target sequence (P63279 whole entry, looked up): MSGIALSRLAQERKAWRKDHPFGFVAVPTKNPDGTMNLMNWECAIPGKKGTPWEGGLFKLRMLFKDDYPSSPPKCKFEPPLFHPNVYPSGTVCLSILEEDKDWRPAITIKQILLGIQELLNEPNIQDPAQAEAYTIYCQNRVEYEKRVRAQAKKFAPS
ZTA DNA inh – blocks Epstein-Barr virus ZTA, an EBNA-1 counter-screen | P03206 | ZTA-DNA binding, fluorescence polarization | inhibition, % at 11 µM | hit rate 0.15% among 320,000 | AID 2234; in the data active = inhibition above about 33%
Target sequence (P03206 whole entry, looked up): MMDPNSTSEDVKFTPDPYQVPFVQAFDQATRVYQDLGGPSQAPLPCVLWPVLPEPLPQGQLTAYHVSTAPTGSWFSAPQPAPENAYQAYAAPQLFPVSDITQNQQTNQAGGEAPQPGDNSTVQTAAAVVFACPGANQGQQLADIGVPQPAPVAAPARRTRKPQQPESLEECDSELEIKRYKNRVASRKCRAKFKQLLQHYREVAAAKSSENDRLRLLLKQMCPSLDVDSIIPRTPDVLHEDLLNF
EBNA-1 inhibitor – blocks EBNA-1 binding to DNA. EBNA-1 DNA binding, fluorescence polarization. inhibition, % at 14.8 µM. hit rate 0.34% among 300,000; in the data active = inhibition above about 28%
HCV core dimer – HCV core protein dimerization inhibition | inhibition, % at 5 µM | hit rate 0.33% among 300,000 | TR-FRET GST/Flag-core106 dimerization, 1536-well | AID 1899;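 active = inhibition above the mean of all tested compounds plus 3 SD, set per screening campaign, cut at about 45% in these data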
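System – GST-tagged and Flag-tagged HCV core protein residues 1-106 · Repeats – one well for each compound · Technique – TR-FRET 671 and 617 nm emission · Doses – one concentration, 5 µM, in 0.5% DMSO · Times – 4 h, 22.5 °C incubation · Also added – Eu donor and XL665 acceptor anti-tag antibodies · Measure – percent inhibition of core106 dimerization signal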
EBNA-1 inh conf – EBNA-1 (EBV) inhibition, confirmation; shares compounds with EBNA-1 inhibitor; AID 2292; Recombinant EBNA-1 DBD, Cy5-DNA fluorescence polarization; hit rate 35% among 830; inhibition, % at 14.8 µM;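 active = mean inhibition across replicates above a set limit taken from the earlier primary screen, cut at about 28% in these data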;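 also: plate controls were EBNA-1 protein with DMSO for no effect and wells lacking EBNA-1 for full effect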
ZTA counter trip – blocks Epstein-Barr virus ZTA in triplicate, EBNA-1 counter-screen; shares compounds with EBNA-1 inhibitor; Zta-ZRE DNA binding, Cy5 fluorescence polarization; inhibition, % at 11.1 µM; 830 tested, under 10 active; AID 2328;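 active = mean inhibition over triplicates above a set limit taken from the primary EBNA-1 screen, cut at about 37% in these data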;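 also: purified full length Zta protein with Cy5 labeled ZRE DNA probe; 0% = Zta with DMSO and 100% = wells lacking Zta protein; inhibitors lower polarization by freeing the labeled DNA probe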
Numbers without * were called inactive; · = no result given.

SMILES	HCV NS3 hel inh	SUMO HTRF inh	ZTA DNA inh	EBNA-1 inhibitor	HCV core dimer	EBNA-1 inh conf	ZTA counter trip
O=c1cc(-c2ccc(O)c(-c3c(O)cc(O)c4c(=O)cc(-c5ccc(O)cc5)oc34)c2)oc2cc(O)cc(O)c12	5	41	2	34*	3	29*	20
CCOc1ccc(NC(=S)NNC(=S)Nc2cccc(C(F)(F)F)c2)cc1	-21	0	9	9	10	·	·
COc1cc(NC(=O)COC(=O)/C=C/c2ccccc2Cl)cc(OC)c1	-3	-4	9	69*	13	30*	13
Cc1ccc(SCC(=O)OCC(=O)N(C)C2CCS(=O)(=O)C2)cc1C (stereo not drawn)	·	·	8	·	·	·	·
CCC(C)Sc1ccc([C@H]2N[C@@](Cc3ccccc3)(C(=O)OC)[C@H]3C(=O)N(CC)C(=O)[C@@H]23)cc1OC (stereo partly drawn)	·	·	-19	5	11	·	·
COc1cccc(N2CCN(S(=O)(=O)c3cc4c(cc3Cl)NC(=O)CO4)CC2)c1	10	6	12	32*	20	21	3
CCn1c(=S)[nH]c2scc(-c3cccs3)c2c1=O	16	6	·	·	·	·	·
COc1ccc(/C=C2\SC(=O)N(CC(=O)NNC(=O)c3ccccc3O)C2=O)cc1	7	56*	-8	54*	-1	7	8
COc1cc(NC(=O)c2ccc(Br)cc2)c(OC)cc1NC(=O)c1ccccc1	1	28	-18	57*	14	64*	5
Cc1ccc(OCC(=O)Nc2ccc(S(=O)(=O)Nc3ccccn3)cc2)cc1C	-1	2	-1	43*	6	-1	11
CCOC(=O)c1[nH]c2ccccc2c1NC(=O)c1ccc(S(=O)(=O)N(C)C)cc1	-5	5	9	3	9	·	·
C/C=C(\C)C(=O)O[C@H](c1cc2ccc(=O)oc2cc1OC)[C@@H](O)C(C)(C)O	·	·	-4	·	·	·	·
O=S(=O)(NCc1ccccc1)c1ccc(S(=O)(=O)N(Cc2cccs2)CC2CCCO2)cc1 (stereo not drawn)	-1	0	17	35*	3	27	20
N#C/C(=C\c1cn(Cc2ccccc2C#N)c2ccccc12)C(=O)NCc1cccs1	8	1	-14	31*	6	2	-8
COc1ccc(C(=O)Nc2ccccc2C(=O)NC(Cc2ccc(O)cc2)C(=O)NNC(=O)c2ccccc2)cc1 (stereo not drawn)	-2	8	-16	82*	3	-8	-10
O=C(NN1CCOCC1)c1ccccc1Br	1	7	26	-2	14	·	·
CCOC(=O)c1c(C)[nH]c(C(=O)COC(=O)CNC(=O)c2ccc(Cl)cc2Cl)c1C	-1	-12	12	96*	3	26	4
Cc1ccc(C(=O)NCc2ccc3c(c2)OCO3)cc1	-3	3	1	3	10	·	·
CCOc1cc(/C=C2\C(=N)N3N=C(S(C)(=O)=O)SC3=NC2=O)ccc1OCCOc1cccc(OC)c1	-6	11	1	-4	15	·	·
O=C1N/C(=N/N=C/c2ccc(O)cc2)SC1Cc1ccccc1 (stereo not drawn)	-2	16	5	10	-2	·	·
COc1ccc(C(=O)NCc2ccc3c(c2)OCO3)cc1S(=O)(=O)N1CCCC1	·	·	-1	·	·	·	·
COc1ccc(NS(=O)(=O)c2cccc(C(=O)NNC(=O)c3ccc(C)o3)c2)cc1	·	·	4	·	·	·	·
CCn1c2ccccc2c2cc(NC(=O)COC(=O)c3ccccc3F)ccc21	7	-8	6	37*	14	25	-4
N#Cc1ccc(NC(=O)COC(=O)C2Cc3ccccc3CN2C(=O)c2ccccc2)cc1 (stereo not drawn)	-9	-11	-18	33*	2	6	-1
N#Cc1cc2c(nc1SCC(=O)Nc1nccs1)CCCCC2	4	12	-2	30*	20	15	-7
CCOc1ccc(-n2c(=O)c3sccc3n(CC(=O)Nc3cccc(OC)c3)c2=O)cc1	11	4	-5	52*	1	31*	-3
CC(=O)c1ccc(NC(=O)CSc2ccc(-c3ccc4c(c3)OCO4)nn2)cc1	0	10	9	5	-14	·	·

Screens: PubChem, several laboratories
